Here are results for one compound from ChEMBL document CHEMBL5325511, “Discovery of N-(4-(Aminomethyl)phenyl)-5-methylpyrimidin-2-amine Derivatives as Potent and Selective JAK2 Inhibitors” (ACS Med Chem Lett, 2023).

In one assay the test system is BaF3. The assay is described as follows: Inhibition of JAK2/STAT signaling pathway in mouse BaF3 cells harbouring JAK2 V617F mutant assessed as reduction in STAT3 phosphorylation by Western blot analysis. Particulars: dose 10-1000 nM. The class given is cell-based. The method in brief:
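Ba/F3 JAK2V617F cells treated with compound at increasing concentrations. Phosphorylation levels of JAK2, STAT3, STAT5 and AKT assessed by Western blot.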
In general terms: Immunoblotting shows a protein as a band on a membrane.

The target in assay [1] is Tyrosine-protein kinase Lyn (Homo sapiens) (UniProt P07948). The assay is described as follows: Inhibition of LYN (unknown origin). In outline:
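Kinase panel profiling (KinaseProfile, run by an outside contractor). The inhibitor was tested at 1 μM in duplicate against DMSO control. The value is % control, the percentage of kinase activity remaining.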

Assay [2] concerns the target Non-receptor tyrosine-protein kinase TYK2 (Homo sapiens, UniProt P29597). Description: Inhibition of TYK2 (unknown origin) in presence of Mg/ATP mixture by [gamma p33]-ATP based radiometric assay.

The structures appear in SMILES notation. The source made the active and inactive calls. The rule behind the calls is not given here.

Chain of Non-receptor tyrosine-protein kinase TYK2 (P29597 whole entry): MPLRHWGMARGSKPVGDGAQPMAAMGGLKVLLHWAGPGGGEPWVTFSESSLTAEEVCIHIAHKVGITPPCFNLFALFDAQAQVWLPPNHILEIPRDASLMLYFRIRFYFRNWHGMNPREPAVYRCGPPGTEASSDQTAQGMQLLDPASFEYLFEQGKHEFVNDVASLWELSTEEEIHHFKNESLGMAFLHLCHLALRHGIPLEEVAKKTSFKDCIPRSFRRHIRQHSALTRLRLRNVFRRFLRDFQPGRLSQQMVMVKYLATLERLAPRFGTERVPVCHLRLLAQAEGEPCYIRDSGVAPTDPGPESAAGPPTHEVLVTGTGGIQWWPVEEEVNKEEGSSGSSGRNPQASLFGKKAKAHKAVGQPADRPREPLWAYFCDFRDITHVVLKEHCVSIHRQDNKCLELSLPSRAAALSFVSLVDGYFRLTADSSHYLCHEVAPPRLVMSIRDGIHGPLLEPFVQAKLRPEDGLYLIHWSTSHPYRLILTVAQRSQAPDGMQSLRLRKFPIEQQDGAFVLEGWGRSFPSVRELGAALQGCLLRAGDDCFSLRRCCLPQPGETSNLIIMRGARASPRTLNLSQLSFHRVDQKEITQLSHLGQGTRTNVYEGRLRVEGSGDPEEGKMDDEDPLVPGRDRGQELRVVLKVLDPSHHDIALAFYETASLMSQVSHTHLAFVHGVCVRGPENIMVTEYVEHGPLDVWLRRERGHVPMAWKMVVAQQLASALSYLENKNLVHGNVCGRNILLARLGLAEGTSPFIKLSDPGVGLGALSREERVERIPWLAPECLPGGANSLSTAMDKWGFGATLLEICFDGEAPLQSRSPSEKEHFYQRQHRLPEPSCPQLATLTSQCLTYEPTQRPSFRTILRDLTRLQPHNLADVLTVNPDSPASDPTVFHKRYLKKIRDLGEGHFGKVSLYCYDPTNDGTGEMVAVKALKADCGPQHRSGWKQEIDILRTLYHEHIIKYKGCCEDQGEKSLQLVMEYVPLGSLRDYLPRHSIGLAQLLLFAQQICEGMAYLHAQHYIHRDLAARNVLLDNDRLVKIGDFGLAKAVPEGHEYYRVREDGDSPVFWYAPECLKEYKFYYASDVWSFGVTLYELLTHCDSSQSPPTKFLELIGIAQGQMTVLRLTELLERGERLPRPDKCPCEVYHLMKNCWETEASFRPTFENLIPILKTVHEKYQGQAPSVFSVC
Chain of Tyrosine-protein kinase Lyn (Homo sapiens) (P07948 2-512 limits assumed): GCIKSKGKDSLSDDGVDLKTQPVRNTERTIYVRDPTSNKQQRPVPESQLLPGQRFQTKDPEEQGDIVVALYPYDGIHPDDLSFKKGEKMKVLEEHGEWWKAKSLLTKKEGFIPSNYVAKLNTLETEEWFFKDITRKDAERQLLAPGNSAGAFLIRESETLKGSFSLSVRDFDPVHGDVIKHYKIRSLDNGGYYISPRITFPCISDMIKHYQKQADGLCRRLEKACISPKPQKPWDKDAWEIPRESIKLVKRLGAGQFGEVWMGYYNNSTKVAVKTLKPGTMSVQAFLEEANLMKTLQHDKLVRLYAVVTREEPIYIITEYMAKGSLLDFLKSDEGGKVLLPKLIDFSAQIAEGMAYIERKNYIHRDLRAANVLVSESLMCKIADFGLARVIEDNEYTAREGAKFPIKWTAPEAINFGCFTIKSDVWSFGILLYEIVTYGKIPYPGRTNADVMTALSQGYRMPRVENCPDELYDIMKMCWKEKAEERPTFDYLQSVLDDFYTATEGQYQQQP

`C=CS(=O)(=O)NCc1ccc(Nc2ncc(C)c(-c3cnn(C(C)C)c3)n2)cc1`: the inhibition result in the assay on BaF3 is “Dose-Dependent Effect”. In assay [1], the inhibition entry was “Active”. Also, the IC50 in assay [2] was 206 nM.

One may read the IC50 as the point on the concentration scale where inhibition reaches its midpoint.
